# Compound activity from PubChem BioAssay.
# CAL PDZ FP-1 – untagged CAL PDZ binding inhibitors, primary screen, biochemical, fluorescence polarization, HTS; 300,000 tested, 0.92% active; inhibition, % at 24.9 µM; purified CAL PDZ, TMR-peptide fluorescence polarization, 1 h;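 active = mean inhibition of at least 30% with at least half of replicates also reaching 30%; inconclusive = no clear call, values can overlap the other calls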;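 note: 0% = DMSO neutral control and 100% = excess unlabeled competitor peptide PRC23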
# CAL PDZ FP-2 – CAL PDZ peptide-binding inhibitors, primary screen, biochemical, fluorescence polarization, Cer-tagged CAL PDZ, HTS. purified CAL PDZ, TMR-peptide fluorescence polarization, 1 h. inhibition, % at 20 µM. 330,000 tested, 0.02% active;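 active = highest replicate inhibition of at least 40%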;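 note: plate controls were DMSO neutral control wells for no effect and unlabeled competitor peptide control wells for full effect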
#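 System: tagged CAL PDZ domain. Schedule: 1 h room-temperature incubation prior to read. Signal: fluorescence polarization (mP). Measure: percent inhibition from loss of millipolarization.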
# CDK5 p35 inh – inhibitors of human CDK5/p35 kinase, primary screen, biochemical, single concentration | 330,000 tested, 0.01% active | AID 488839, 2010 | Recombinant CDK5/p35, ADP-Glo luminescence, 60 min | Cyclin-dependent kinase 5 (Homo sapiens) + Cyclin-dependent kinase 5 activator 1 (Homo … | inhibition, % at 10 µM;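 active = highest replicate inhibition of at least 50% and at least 75% of replicates reaching 50%; inconclusive = only one of the two criteria met; inactive = both criteria failed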;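 note: plate controls were DMSO neutral control for no effect and GW8510 at 10 µM for full effect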
# Target sequence (Q00535 whole entry, looked up): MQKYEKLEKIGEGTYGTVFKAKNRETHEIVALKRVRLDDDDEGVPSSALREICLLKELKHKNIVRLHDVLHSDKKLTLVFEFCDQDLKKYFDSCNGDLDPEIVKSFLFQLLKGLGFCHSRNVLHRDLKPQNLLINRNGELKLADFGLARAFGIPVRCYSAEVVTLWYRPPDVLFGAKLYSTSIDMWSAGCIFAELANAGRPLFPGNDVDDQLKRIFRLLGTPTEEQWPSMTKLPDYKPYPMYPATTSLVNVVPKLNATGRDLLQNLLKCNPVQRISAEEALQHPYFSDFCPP
# Target sequence (Q15078 whole entry, looked up): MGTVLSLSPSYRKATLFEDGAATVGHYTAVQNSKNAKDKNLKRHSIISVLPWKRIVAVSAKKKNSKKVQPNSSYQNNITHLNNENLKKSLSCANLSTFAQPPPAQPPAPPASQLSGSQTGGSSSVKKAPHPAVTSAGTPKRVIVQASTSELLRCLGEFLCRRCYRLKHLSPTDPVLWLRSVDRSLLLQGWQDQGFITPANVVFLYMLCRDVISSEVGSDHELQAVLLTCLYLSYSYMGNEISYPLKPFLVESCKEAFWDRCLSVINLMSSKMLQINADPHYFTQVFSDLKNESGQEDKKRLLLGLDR
# Rtt109 HAT inh – inhibitors of C. albicans Rtt109/Vps75 HAT, primary screen, biochemical, ThioGlo CoA-SH fluorescence, plate reader. Histone acetyltransferase RTT109 (Candida albicans (strain SC5314 / ATCC MYA-2876)), …. inhibition, % at 34.9 µM. purified Rtt109/Vps75, 4 h. 330,000 tested, 0.16% active. AID 540336, 2011;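 active = inhibition of at least 50% in every replicate; inconclusive = best replicate reaches 50% inhibition but some replicates fall short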
# dFosB act – activators of delta FosB homodimer, primary screen, biochemical, fluorescence polarization, TAMRA-CDK5 oligo, single point | Protein FosB (Mus musculus), P13346 | purified delta FosB; percent of positive-control signal above neutral wells | activation, % at 25 µM | 340,000 tested, 0.99% active | AID 493131, 2011;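 active = mean activation above about 17%, with every replicate also reaching it, limit read from the data, passing the limit was not always enough; inconclusive = only one of the two conditions met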
# Dyrk1A ADPGlo – rat Dyrk1A kinase inhibitors, primary screen, biochemical, single point, plate reader | Dual specificity tyrosine-phosphorylation-regulated kinase 1A (Rattus norvegicus), Q63470 | ADP-Glo luminescence, NFATc1 peptide | inhibition, % at 12.5 µM | 310,000 tested, 0.43% active; in the data active = inhibition above about 50%;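 note: plate controls were vehicle with enzyme for no effect and no enzyme for full effect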
# * marks the source's active call; other numbers are inactive results; ? = inconclusive; nt = not tested or not shown. Only some compounds are listed: those with a hit (about 2.2% of all), similar ones and a draw of the others.
SMILES,CAL PDZ FP-1,CAL PDZ FP-2,CDK5 p35 inh,Rtt109 HAT inh,dFosB act,Dyrk1A ADPGlo
O=C(Nc1ccc(N2CCCCC2)cc1)c1ccccc1,-6,-2,-2,-33,-10,3
O=C(COc1ncnc2sccc12)Nc1ccc2c(c1)OCCO2,44*,-1,nt,-7,-6,4
Cc1cccc(-c2ncc(CN3CCCC(CO)(Cc4cccc(Cl)c4)C3)cn2)c1 (stereo not given),57*,16,-1,-12,-9,1
O=c1c2c3nc4ccccc4nc3n(CCN3CCOCC3)c2ncn1CCN1CCOCC1,-1,0,3,43,-12,10
COc1cccc(CNC(=O)CSc2nnc3c(n2)[nH]c2ccccc23)c1,2,-2,2,0,3,0
Cc1[nH]n(-c2ccccc2)c(=O)c1C=Nc1ccc(S(=O)(=O)N=C(N)N)cc1,-4,1,0,2,26*,1
Nc1nc(NCc2ccco2)nc(N2CCCCC2)c1[N+](=O)[O-],3,-4,0,5,-12,24
COCCCNC1CS(=O)(=O)CC1O (stereo not given),73*,8,1,-12,0,-6
CCCC12CN3CC(C)(CN(C1)C3c1ccco1)C2=O (stereo not given),-3,-2,-2,4,-5,-2
Cn1nc(C(=O)OCC(=O)c2ccc(Br)cc2)c2ccccc2c1=O,-2,0,0,-2,2,nt
O=C(/C=C/c1cccc2ccccc12)N1CCOCC1,49*,-1,2,0,2,3
CN(C)CCCNc1c2ccccc2nc2ccccc12,-4,nt,2,3,72*,13
Nc1c(C(=O)c2ccccc2)oc2ccc([N+](=O)[O-])cc12,-1,-4,-1,55*,-4,-2
COC(=O)c1cc(S(=O)(=O)N2CCCC(C)C2)c[nH]1 (stereo not given),78*,0,0,-1,-6,-5
O=C(CN(C(=O)c1csnn1)c1ccc(F)cc1)NCc1ccc2c(c1)OCO2,-2,-2,1,-10,5,1
CN(Cc1nc2ccccc2c(=O)[nH]1)C(=O)c1cccc(NC(=O)c2cccs2)c1,66*,-1,2,4,-6,-2
O=C(COC(=O)Cc1ccc(F)cc1)NC1CCCCC1,34*,0,0,0,-5,-2
O=[N+]([O-])c1ccc(Sc2nccn2Cc2ccccc2)cc1,30*,0,1,6,-12,-5
CC(C)CNC(=O)COC(=O)c1n[nH]c2ccccc12,61*,8,-1,-8,-11,2
Cn1nnnc1SCc1cccc2ccccc12,34*,nt,-3,-2,0,4
C/C(=N\NC(=O)c1ccc(COc2ccccc2)cc1)c1ccncc1,-4,-3,0,2,-6,3
CCCCN(C(=O)CSc1nnc(-c2ccccc2OC)n1C)c1c(N)n(Cc2ccccc2)c(=O)[nH]c1=O,-2,-2,3,nt,0,0
O=c1[nH]c(=O)n(C2CCCCCC2)c(O)c1C=NCc1ccc(F)cc1,34*,-7,-2,1,-32,-2
Cc1cccc(C)c1NC(=O)c1cccc2c1C(=O)N(C1CCCCC1)C2,-3,-3,-1,10,-18,-3
Cc1cccc(C(=O)Oc2coc(CSc3nnc(NC(=O)C4CC4)s3)cc2=O)c1,-7,1,2,3,7,3
SMILES,CAL PDZ FP-1,CAL PDZ FP-2,CDK5 p35 inh,Rtt109 HAT inh,dFosB act,Dyrk1A ADPGlo
C=CC[C@H]1C=C[C@@H](C(C(=O)OC)C(=O)OC)CN1C(C)=O,-5,-1,0,1,-3,nt
O=C(N/N=C/c1cccnc1)c1cccc(F)c1,52*,nt,-3,-4,2,7
CCOC(=O)Cn1c(=O)oc2cc(S(=O)(=O)N(C)Cc3ccccc3)ccc21,76*,0,-1,-2,-7,-2
CC(Oc1ccccc1)C(=O)Nc1cccc(NC(=O)c2ccco2)c1 (stereo not given),118*,nt,1,-9,-6,-6
Cc1cc(C)n2c(SCC(=O)N(CC(C)C)c3c(N)n(CC(C)C)c(=O)[nH]c3=O)nnc2n1,70*,-1,0,-1,2,nt
c1ccc(CNc2ncnc3ccccc23)cc1,-9,0,0,-5,-4,-2
CC(C)C(=O)N1CCN(c2ccccc2NC(=O)c2cccc3ccccc23)CC1,47*,-5,1,3,-24,4
O=C(Cn1ncc2c([nH]c3ccccc32)c1=O)NCCc1ccc(Cl)cc1,-2,-3,-1,1,10,-3
Cc1sc2ncnc(OCC(=O)Nc3ccc4c(c3)OCCO4)c2c1C,-4,-1,2,-1,-6,-7
COC(=O)[C@]1(C)N[C@H](c2ccc(-c3ccc(Cl)c(Cl)c3)c(OC)c2)[C@@H]2C(=O)N(C)C(=O)[C@@H]21,14,0,0,-9,3,3
CC1(c2ccccc2)NC(=O)N(CC(=O)Nc2ccc(C(N)=O)cc2)C1=O (stereo not given),-3,-2,3,-2,-4,2
CCOc1ccc(-c2c(C(=O)N/N=C/c3ccc(C)cc3)nnn2-c2nonc2N)cc1,-1,0,0,-7,34*,-1
CCOc1ccc(N(CC(=O)NC(C(C)C)C(C)C)S(=O)(=O)c2ccc(OC)c(OC)c2)cc1,3,-2,2,6,-10,-1
O=C(NCCSc1ccccn1)c1ccc(Cl)cc1,1,0,-2,8,0,2
O=c1nccc(Nc2ccccc2)[nH]1,63*,0,1,-1,-1,17
COc1ccc(NC(=O)c2ccccc2NC(=O)c2cccs2)cc1,9,-2,-1,3,-9,-7
Cc1cc2c3c([nH]c2cc1S(=O)(=O)NCc1ccc(CN2CCCCCC2)o1)CC(C)(C)CC3=O,46*,-2,0,11,-8,1
